ChEMBL document CHEMBL3351375, “Propyphenazone-based analogues as prodrugs and selective cyclooxygenase-2 inhibitors” (ACS Med Chem Lett, 2014)
Calls of active or inactive are those of the source. The rule behind the calls is not given here.

Legend:
[1] = biological target: T1, Liver carboxylesterase (Sus scrofa, UniProt Q29550); assay: Prodrug conversion assessed as half life for porcine liver esterase-mediated prodrug conversion measured every 4 minutes for 100 mins by UV-visible absorption spectroscopy; format: ADME; settings: pig, isolated protein
T1 sequence (Q29550 whole entry): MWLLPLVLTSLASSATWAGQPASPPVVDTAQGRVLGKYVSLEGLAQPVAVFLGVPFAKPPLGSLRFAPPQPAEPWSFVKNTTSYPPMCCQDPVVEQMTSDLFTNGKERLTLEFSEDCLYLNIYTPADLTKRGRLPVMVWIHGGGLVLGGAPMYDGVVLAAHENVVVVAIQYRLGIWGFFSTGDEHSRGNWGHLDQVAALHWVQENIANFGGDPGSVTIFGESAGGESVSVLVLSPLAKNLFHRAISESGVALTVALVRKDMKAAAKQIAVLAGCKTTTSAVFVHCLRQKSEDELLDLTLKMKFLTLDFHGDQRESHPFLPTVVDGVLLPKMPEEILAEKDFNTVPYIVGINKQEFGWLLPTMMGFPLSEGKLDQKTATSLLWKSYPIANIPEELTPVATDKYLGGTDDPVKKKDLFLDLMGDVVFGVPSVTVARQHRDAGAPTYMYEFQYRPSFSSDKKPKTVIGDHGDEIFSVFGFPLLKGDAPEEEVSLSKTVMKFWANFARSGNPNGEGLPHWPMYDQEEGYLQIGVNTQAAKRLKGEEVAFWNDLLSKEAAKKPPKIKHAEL
How it was run: (§1)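 Compound was incubated with porcine liver esterase at pH 7.5. UV–vis absorption spectra were recorded every 4 min for 100 min after esterase addition. Pseudo-first-order rate constants (s−1) were derived, and half-lives were calculated from them.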

[2] = biological target: T2, Prostaglandin G/H synthase 1 (Ovis aries) (UniProt P05979); assay: Inhibition of purified ovine COX1 at saturation drug level pre-treated for 1 hr before 10-acetyl-3,7-dihydroxyphenoxazin substrate addition in presence of porcine liver esterase by fluorescence assay
T2 sequence (whole entry): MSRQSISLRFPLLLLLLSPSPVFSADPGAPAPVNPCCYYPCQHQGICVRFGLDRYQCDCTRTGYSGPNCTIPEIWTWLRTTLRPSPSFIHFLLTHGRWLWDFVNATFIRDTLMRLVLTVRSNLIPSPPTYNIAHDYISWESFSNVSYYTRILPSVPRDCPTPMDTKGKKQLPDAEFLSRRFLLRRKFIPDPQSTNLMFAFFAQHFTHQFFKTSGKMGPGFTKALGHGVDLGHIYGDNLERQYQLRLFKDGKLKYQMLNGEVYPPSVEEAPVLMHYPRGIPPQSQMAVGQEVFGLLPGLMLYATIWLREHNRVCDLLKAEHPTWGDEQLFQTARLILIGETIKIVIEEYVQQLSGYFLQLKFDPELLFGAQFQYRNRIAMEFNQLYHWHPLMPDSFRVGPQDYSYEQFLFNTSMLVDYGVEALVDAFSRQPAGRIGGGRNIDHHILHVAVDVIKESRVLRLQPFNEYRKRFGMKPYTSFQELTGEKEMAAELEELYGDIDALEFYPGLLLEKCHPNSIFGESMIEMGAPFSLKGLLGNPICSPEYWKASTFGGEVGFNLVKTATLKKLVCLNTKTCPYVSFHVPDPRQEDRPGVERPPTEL
How it was run: (§2)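 COX1 (ovine) and COX2 (human recombinant) were inhibited, with compound tested both without and with porcine liver esterase added. IC50 (μM) and % inhibition at saturation were reported. COX1 was also tested at a single 160 μM concentration.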

[3] = tested on: Mus musculus; assay: Analgesic activity in mouse assessed as protection against acetic acid-induced abdominal constriction dosed 1 hr before acetic acid challenge measured for 20 mins post acetic acid challenge
[4] = biological target: T3, Prostaglandin G/H synthase 1 (Ovis aries, UniProt P05979); assay: Inhibition of purified ovine COX1 pre-treated for 1 hr before 10-acetyl-3,7-dihydroxyphenoxazin substrate addition in presence of porcine liver esterase by fluorescence assay; how it was run: as §2
T3 sequence (P05979 whole entry): T2 sequence (whole entry)

[5] = tested on: Mus musculus; assay: Anti-inflammatory activity in Swiss mouse model of carrageenan-induced paw edema assessed as reduction in paw swelling at 50 mg/kg, sc dosed 30 mins before carrageenan challenge measured at 120 mins post carrageenan challenge by mercury plethysmometry; format: functional, organism-based; parameters: dose 50 mg/kg
How it was run: (§3)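 In a mouse carrageenan paw edema model, compounds were given subcutaneously as pretreatment before the carrageenan injection. Swelling of the injected paw was measured with a mercury plethysmometer at 1, 2, 3 and 4 h. Activity was expressed as reduction in swelling relative to control.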

[6] = biological target: T2, Prostaglandin G/H synthase 1 (Ovis aries); assay: Inhibition of purified ovine COX1 at saturation drug level pre-treated for 1 hr before 10-acetyl-3,7-dihydroxyphenoxazin substrate addition in absence of porcine liver esterase by fluorescence assay; how it was run: as §2
[7] = biological target: T3, Prostaglandin G/H synthase 1; assay: Inhibition of purified ovine COX1 pre-treated for 1 hr before 10-acetyl-3,7-dihydroxyphenoxazin substrate addition in absence of porcine liver esterase by fluorescence assay
How it was run: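 COX1 (ovine) and COX2 (human recombinant) were inhibited, with compound tested both without and with porcine liver esterase added. IC50 (μM) and % inhibition at saturation were reported.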

[8] = tested on: Mus musculus; assay: Analgesic activity in mouse assessed as protection against acetic acid-induced abdominal constriction dosed with equimolar mixture of propyphenazone 1 hr before acetic acid challenge measured for 20 mins post acetic acid challenge
[9] = tested on: Mus musculus; assay: Anti-inflammatory activity in Swiss mouse model of carrageenan-induced paw edema assessed as reduction in paw swelling at 50 mg/kg, sc dosed 30 mins before carrageenan challenge measured at 1 to 4 hrs post carrageenan challenge by mercury plethysmometry; format: functional, organism-based; parameters: dose 50 mg/kg; how it was run: as §3
[10] = biological target: T4, Prostaglandin G/H synthase 2 (Homo sapiens, UniProt P35354); assay: Inhibition of human recombinant COX2 pre-treated for 1 hr before 10-acetyl-3,7-dihydroxyphenoxazin substrate addition in presence of porcine liver esterase by fluorescence assay; how it was run: as §2
T4 sequence (P35354 whole entry): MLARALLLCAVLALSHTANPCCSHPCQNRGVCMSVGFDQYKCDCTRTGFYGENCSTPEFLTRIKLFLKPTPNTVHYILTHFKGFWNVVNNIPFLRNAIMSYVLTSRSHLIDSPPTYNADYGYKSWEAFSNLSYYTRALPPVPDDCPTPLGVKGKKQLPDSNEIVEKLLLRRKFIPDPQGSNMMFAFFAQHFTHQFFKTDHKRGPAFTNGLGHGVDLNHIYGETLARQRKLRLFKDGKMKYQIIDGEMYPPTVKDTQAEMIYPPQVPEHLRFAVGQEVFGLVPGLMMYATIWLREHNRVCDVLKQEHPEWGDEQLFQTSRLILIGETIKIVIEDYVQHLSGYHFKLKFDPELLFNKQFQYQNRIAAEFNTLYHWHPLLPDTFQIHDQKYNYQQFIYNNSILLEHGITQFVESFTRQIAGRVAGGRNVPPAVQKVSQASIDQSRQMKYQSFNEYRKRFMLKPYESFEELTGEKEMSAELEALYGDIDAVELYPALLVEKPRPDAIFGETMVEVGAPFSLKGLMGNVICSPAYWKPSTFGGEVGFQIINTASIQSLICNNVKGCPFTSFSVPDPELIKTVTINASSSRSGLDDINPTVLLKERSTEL

[11] = biological target: T1, Liver carboxylesterase; assay: Prodrug conversion assessed as pseudo-first-order rate constant for porcine liver esterase-mediated prodrug conversion measured every 4 minutes for 100 mins by UV-visible absorption spectroscopy; format: ADME; settings: pig, isolated protein; how it was run: as §1
[12] = tested on: Mus musculus; assay: Anti-inflammatory activity in Swiss mouse model of carrageenan-induced paw edema assessed as reduction in paw swelling at 50 mg/kg, sc dosed 30 mins before carrageenan challenge measured at 2 to 4 hrs post carrageenan challenge by mercury plethysmometry; format: functional, organism-based; parameters: dose 50 mg/kg; how it was run: as §3

t1/2 [1] | inhibition ([6]; concentration not given here) [%] | IC50 ([7]; read-out: IC50) [µM] | inhibition ([2]; concentration not given here) [%] | IC50 ([4]; read-out: IC50) [nM] | IC50 ([10]; read-out: IC50) [nM] | K [11] [s⁻¹] | SMILES | Activity [3] [%] | Anti-inflammatory activity [9] | inhibition [12] | further results
Stable |  |  |  |  |  |  | Cc1c(NCc2c(C(C)C)c(=O)n(-c3ccccc3)n2C)c(=O)n(-c2ccccc2)n1C [BISFENAZONE] | 100 |  |  | inhibition [2]: inactive; IC50 [4]: Not Active; inhibition [5]: Active; inhibition [6]: inactive; IC50 [7]: Not Active
 | 100 | 26 |  |  |  |  | Cc1c(N)c(=O)n(-c2ccccc2)n1C [AMPYRONE] | 45 |  |  | Activity [8]: 35%
 |  |  |  |  |  |  | Cc1c(C(C)C)c(=O)n(-c2ccccc2)n1C [PROPYPHENAZONE] | 45 | inactive |  | 
 |  |  |  |  |  |  | CC(C)Cc1ccc(C(C)C(=O)O)cc1 (stereo unspecified) |  | Active |  | 
Stable | 43 | 24 | 43 | 24000 |  |  | CC(C)c1c(CN(C)CCc2ccccn2)n(C)n(-c2ccccc2)c1=O | 45 | inactive |  | IC50 [10]: Not Active
11.5 min | 29 | 7.1 | 100 | 250 | 9900 | 0.001 | CC(C)c1c(COC(=O)Cc2ccccc2Nc2c(Cl)cccc2Cl)n(C)n(-c2ccccc2)c1=O | 87 |  | Active | 
38.5 min | 43 | 0.2 | 100 | 480 | 2200 | 0.0003 | CC(C)c1c(COC(=O)C(C)c2cccc(C(=O)c3ccccc3)c2)n(C)n(-c2ccccc2)c1=O (stereo unspecified) | 73 |  | Active | 
28.8 min |  |  | 100 | 4700 | 1300 | 0.0004 | CC(C)Cc1ccc(C(C)C(=O)OCc2c(C(C)C)c(=O)n(-c3ccccc3)n2C)cc1 (stereo unspecified) | 95 |  | Active | inhibition [6]: inactive; IC50 [7]: Not Active
 | 100 | 0.8 |  |  |  |  | CC(C(=O)O)c1cccc(C(=O)c2ccccc2)c1 (stereo unspecified) [KETOPROFEN] | 66 | Active |  | 
 | 100 |  |  |  |  |  | O=C(O)Cc1ccccc1Nc1c(Cl)cccc1Cl [DICLOFENAC] | 63 | Active |  | 
